Publication PMC2843780 (Bioorganic & medicinal chemistry letters, 2010)
Where two headings read alike, the source gives them in different places.

Legend:
M1 = conditions: cited from earlier work; for IC50: read-out: M1 IC50, MLSCN screen hit
hM3 = hM3 (Homo sapiens, UniProt P20309); assay: calcium mobilization assay, hM3 CHO-K1 cells; type: cell-based
hM5 = target: T1, hM5 (Homo sapiens, UniProt P08912); assay: calcium mobilization assay, hM5 CHO-K1 cells; type: cell-based; conditions: compound at 10 μM
T1 sequence (P08912 1-532): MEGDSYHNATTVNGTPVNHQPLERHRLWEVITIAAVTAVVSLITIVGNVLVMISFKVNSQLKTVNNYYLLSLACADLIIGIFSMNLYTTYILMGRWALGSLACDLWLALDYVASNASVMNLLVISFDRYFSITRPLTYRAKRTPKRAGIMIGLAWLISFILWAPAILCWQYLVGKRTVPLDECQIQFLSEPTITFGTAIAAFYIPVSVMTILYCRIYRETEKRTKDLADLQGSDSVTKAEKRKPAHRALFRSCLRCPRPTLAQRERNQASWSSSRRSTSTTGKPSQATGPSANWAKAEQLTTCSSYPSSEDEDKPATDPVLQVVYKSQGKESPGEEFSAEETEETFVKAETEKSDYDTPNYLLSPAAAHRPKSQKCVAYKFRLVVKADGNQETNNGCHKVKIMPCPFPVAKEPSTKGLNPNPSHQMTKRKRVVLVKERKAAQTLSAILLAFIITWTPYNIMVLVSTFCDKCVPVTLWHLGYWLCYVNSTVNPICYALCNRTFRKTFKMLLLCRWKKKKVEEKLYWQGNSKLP
Procedure, shortened: (§1)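 CHO-K1 cells stably expressing human receptor (M2 line also stably transfected with Gqi5 chimeric G protein so it signals through calcium; M5 line without chimera) were plated overnight. Cells were loaded with 2 μM Fluo-4 AM in HBSS/20 mM HEPES/2.5 mM probenecid, pH 7.4, for 45 min at 37°C, then dye was replaced with buffer. Cells were pre-incubated with 10 μM test compound, then given sub-maximal acetylcholine or carbachol. Signal was normalized to baseline and expressed as % of maximal acetylcholine response.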

hM2 = target: T2, hM2 (Homo sapiens, UniProt P08172); assay: calcium mobilization assay, hM2 CHO cells with Gqi5 chimeric G protein; type: cell-based; conditions: compound at 10 μM
T2 sequence (P08172 1-466): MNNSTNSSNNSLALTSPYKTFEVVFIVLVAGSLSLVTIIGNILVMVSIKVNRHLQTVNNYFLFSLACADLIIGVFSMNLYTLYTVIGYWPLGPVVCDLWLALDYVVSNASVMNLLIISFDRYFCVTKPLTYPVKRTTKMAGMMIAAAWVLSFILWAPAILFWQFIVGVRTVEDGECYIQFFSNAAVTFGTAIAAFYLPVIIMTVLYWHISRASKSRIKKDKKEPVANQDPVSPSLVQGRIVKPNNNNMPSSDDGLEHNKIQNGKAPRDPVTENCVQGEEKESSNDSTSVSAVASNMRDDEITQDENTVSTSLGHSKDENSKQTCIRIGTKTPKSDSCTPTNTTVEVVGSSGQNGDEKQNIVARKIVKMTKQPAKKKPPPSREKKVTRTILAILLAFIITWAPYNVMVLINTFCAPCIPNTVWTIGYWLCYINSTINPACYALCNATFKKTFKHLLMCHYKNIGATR
Procedure, shortened: as §1

Sequence of hM3 (P20309 whole entry): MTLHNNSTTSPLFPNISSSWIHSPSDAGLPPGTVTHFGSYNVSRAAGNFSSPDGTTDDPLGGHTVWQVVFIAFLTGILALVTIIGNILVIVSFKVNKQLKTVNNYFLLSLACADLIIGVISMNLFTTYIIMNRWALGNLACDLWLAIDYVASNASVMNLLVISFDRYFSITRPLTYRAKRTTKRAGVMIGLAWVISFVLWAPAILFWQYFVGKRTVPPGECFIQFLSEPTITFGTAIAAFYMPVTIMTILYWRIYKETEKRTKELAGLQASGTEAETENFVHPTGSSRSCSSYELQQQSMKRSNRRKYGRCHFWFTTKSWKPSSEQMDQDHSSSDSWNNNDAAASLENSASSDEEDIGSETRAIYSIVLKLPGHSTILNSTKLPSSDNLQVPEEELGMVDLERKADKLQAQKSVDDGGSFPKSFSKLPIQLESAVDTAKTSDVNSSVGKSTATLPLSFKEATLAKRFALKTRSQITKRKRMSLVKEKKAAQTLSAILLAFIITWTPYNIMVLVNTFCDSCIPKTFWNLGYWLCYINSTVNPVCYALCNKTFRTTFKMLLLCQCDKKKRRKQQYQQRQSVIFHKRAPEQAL

## CCN1CCN(c2ccc(NC(=O)CCC3CCCC3)cc2Cl)CC1 [Compound 5]
M1; M1 over M4
  selectivity versus M4: > 340 fold
M1
  IC50: 0.441 µM

## CCN1CCN(c2ccc(NC(=O)c3ccccc3)cc2Cl)CC1 [Compound 6]
M1; M1 over M2-M5
  selectivity versus M2-M5: > 30 fold
M1; original sample
  IC50: 5 µM

## CCN1CCN(c2ccc(NC(=O)c3ccccc3Cl)cc2Cl)CC1 [Compound 8a]
hM3
  IC50: 8.2 µM

## CCN1CCN(c2ccc(NC(=O)c3cc(C(F)(F)F)cc(C(F)(F)F)c3)cc2Cl)CC1 [Compound 8i]
hM5
  effect on an ACh EC80 on M5: little effect
hM2
  effect on an ACh EC80 on M2: little effect
hM3; compound at 10 μM
  effect on an ACh EC80 on M3: little effect
